Assay results: ChEMBL document CHEMBL3259614, “Design, synthesis, and structure-activity relationship studies of novel fused heterocycles-linked triazoles with good activity and water solubility” (J Med Chem, 2014)
Values after ≈ are worked out from the molar mass of the structure shown.

Assays:
[1] = test system: Candida albicans; test: Antimicrobial activity against fluconazole-resistant Candida albicans J38 after 24 hrs by serial dilution method; format: functional; details: J38, 24 h
Summary of the method: (§1)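 Broth serial-dilution MIC in 96-well plates following NCCLS guidance. Compounds were dissolved in DMSO and serially diluted in growth medium. Clinical isolates came from a hospital collection. […] C. parapsilosis ATCC 22019 served as the quality-control strain in each assay.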

[2] = test system: Candida albicans; test: Ratio of fluconazole MIC to compound MIC for fluconazole-resistant Candida albicans 100 after 24 hrs by serial dilution method; format: functional
[3] = test system: Candida albicans; test: Antimicrobial activity against Candida albicans Y0109 after 24 hrs by serial dilution method; format: functional; details: Y0109, 24 h
Summary of the method: (§2)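 Broth serial dilution MIC in 96-well plates following NCCLS/CLSI methods. Compounds were dissolved in DMSO and serially diluted in growth medium, with incubation at 35 °C. […] C. parapsilosis 22019 served as the quality-control strain in each assay.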

[4] = test system: Candida parapsilosis; test: Antimicrobial activity against Candida parapsilosis 22019 after 24 hrs by serial dilution method; format: functional; details: Lodderomyces parapsilosis, 22019, 24 h; summary of the method: as §2
[5] = test system: Candida albicans; test: Antimicrobial activity against Candida albicans SC5314 after 24 hrs by serial dilution method; format: functional; details: SC5314, 24 h; summary of the method: as §2
[6] = test system: Candida albicans; test: Antimicrobial activity against fluconazole-resistant Candida albicans 100 after 24 hrs by serial dilution method; format: functional; details: Candida albicans, 100, 24 h; summary of the method: as §1
[7] = test system: Aspergillus fumigatus; test: Antimicrobial activity against Aspergillus fumigatus 7544 after 48 hrs by serial dilution method; format: functional; details: Aspergillus fumigatus, 7544, 48 h; summary of the method: as §2
[8] = test system: Candida albicans; test: Antimicrobial activity against fluconazole-resistant Candida albicans J28 after 24 hrs by serial dilution method; format: functional; details: J28, 24 h; summary of the method: as §1
[9] = test system: Candida albicans; test: Antimicrobial activity against fluconazole-resistant Candida albicans 103 after 24 hrs by serial dilution method; format: functional; details: Candida albicans, 103, 24 h; summary of the method: as §1
[10] = test system: Candida albicans; test: Antimicrobial activity against fluconazole-resistant Candida albicans J18 after 24 hrs by serial dilution method; format: functional; details: J18, 24 h; summary of the method: as §1
[11] = test system: Candida albicans; test: Ratio of fluconazole MIC to compound MIC for fluconazole-resistant Candida albicans J18 after 24 hrs by serial dilution method; format: functional
[12] = test system: Nakaseomyces glabratus; test: Antimicrobial activity against Candida glabrata 537 after 24 hrs by serial dilution method; format: functional; details: Nakaseomyces glabratus, 537, 24 h; summary of the method: as §2
[13] = test system: Candida albicans; test: Ratio of fluconazole MIC to compound MIC for fluconazole-resistant Candida albicans 103 after 24 hrs by serial dilution method; format: functional
[14] = test system: Cryptococcus neoformans; test: Antimicrobial activity against Cryptococcus neoformans 32609 after 72 hrs by serial dilution method; format: functional; details: Cryptococcus neoformans, 32609, 72 h; summary of the method: as §2
[15] = test system: Cryptococcus neoformans; test: Ratio of ravuconazole MIC to compound MIC for Cryptococcus neoformans 32609 after 72 hrs by serial dilution method; format: functional
[16] = test system: Candida parapsilosis; test: Ratio of ravuconazole MIC to compound MIC for Candida parapsilosis 22019 after 24 hrs by serial dilution method; format: functional
[17] = test system: Nakaseomyces glabratus; test: Ratio of voriconazole MIC to compound MIC for Candida glabrata 537 after 24 hrs by serial dilution method; format: functional
[18] = test system: Candida parapsilosis; test: Ratio of voriconazole MIC to compound MIC for Candida parapsilosis 22019 after 24 hrs by serial dilution method; format: functional
[19] = test system: Nakaseomyces glabratus; test: Ratio of ravuconazole MIC to compound MIC for Candida glabrata 537 after 24 hrs by serial dilution method; format: functional
[20] = test system: Cryptococcus neoformans; test: Ratio of voriconazole MIC to compound MIC for Cryptococcus neoformans 32609 after 72 hrs by serial dilution method; format: functional
[21] = Aqueous solubility of the compound in hydrochloric acid solution at pH 1.2; format: physicochemical
Summary of the method: (§3)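 Excess solid was stirred for 3 h in pH 1.2 hydrochloric acid or pH 7.4 phosphate buffer, then filtered through 0.45 μm. Absorbance at the UV maximum was compared with a methanol standard, C′ = A′C/A, with values reported in mg/mL. Determined at 30 °C; mean ± SD, n = 3.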

[22] = Aqueous solubility of the compound in phosphate buffer at pH 7.4; format: physicochemical; summary of the method: as §3
[23] = Oral bioavailability in Sprague-Dawley rat at 10 mg/kg; format: ADME, organism-based; details: in vivo
Summary of the method: (§4)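 Male Sprague−Dawley rats (200−250 g), seven per group, dosed orally at 10 mg/kg or intravenously at 3 or 5 mg/kg in 5% DMSO + 5% Tween 80 in 90% saline. Serial retrobulbar blood samples were quantified by LC-MS. Parameters were derived from mean plasma concentrations by noncompartmental analysis. For the disulfate salt, values are based on the active free base measured.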

[24] = test system: Candida albicans; test: Antimicrobial activity against fluconazole-resistant Candida albicans 103 infected in ICR mouse assessed as mean survival days at 1 mg/kg, po qd for 5 days starting 2 hrs post infection (reference value: 1.5 +/- 0.53 days); format: functional
[25] = test system: Candida albicans; test: Antimicrobial activity against Candida albicans SC5314 infected in ICR mouse assessed as mean survival days at 0.32 mg/kg, po qd for 5 days starting 2 hrs post infection (reference value: 5.2 +/- 2.35 days starting 2 hrs post infection); format: functional
[26] = Intrinsic clearance in Sprague-Dawley rat liver microsomes assessed per mg protein at 0.1 uM by LC/MS/MS analysis; format: ADME
Summary of the method: (§5)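 Male Sprague−Dawley rat liver microsomes (0.33 mg/mL protein) in 0.1 M Tris-HCl pH 7.4 with 5 mM MgCl₂ and 1 mM NADPH. Compound at a final 0.1 μM (0.01% DMSO, 0.005% BSA), incubated at 37 °C. Samples taken at 0, 7, 17, 30 and 60 min were quenched in methanol, and parent compound was measured by LC/MS/MS. t1/2 and Clint were then calculated.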

[27] = Clearance in Sprague-Dawley rat at 3 mg/kg, iv; format: ADME, organism-based; set-up: dose 3 mg/kg, route intravenous; details: in vivo; summary of the method: as §4
[28] = AUC (0 to infinity) in Sprague-Dawley rat at 10 mg/kg, po; format: ADME, organism-based; set-up: time infinity, dose 10 mg/kg, route oral; details: plasma; summary of the method: as §4
[29] = Half life in Sprague-Dawley rat at 10 mg/kg, po; format: ADME, organism-based; set-up: dose 10 mg/kg, route oral; details: in vivo; summary of the method: as §4
[30] = test system: Candida albicans; test: Antimicrobial activity against Candida albicans SC5314 infected in ICR mouse assessed as mean survival days at 1 mg/kg, po qd for 5 days starting 2 hrs post infection (reference value: 5.2 +/- 2.35 days starting 2 hrs post infection); format: functional
[31] = test system: Candida albicans; test: Antimicrobial activity against Candida albicans SC5314 infected in ICR mouse assessed as mean survival days at 3.2 mg/kg, po qd for 5 days starting 2 hrs post infection (reference value: 5.2 +/- 2.35 days starting 2 hrs post infection); format: functional
[32] = test system: Candida albicans; test: Antimicrobial activity against fluconazole-resistant Candida albicans 103 infected in ICR mouse assessed as mean survival days at 10 mg/kg, po qd for 5 days starting 2 hrs post infection (reference value: 1.5 +/- 0.53 days); format: functional
[33] = Tmax in Sprague-Dawley rat at 10 mg/kg, po; format: ADME, organism-based; set-up: dose 10 mg/kg, route oral; details: in vivo; summary of the method: as §4
[34] = test system: Candida albicans; test: Antimicrobial activity against fluconazole-resistant Candida albicans 103 infected in ICR mouse assessed as mean survival days at 0.32 mg/kg, po qd for 5 days starting 2 hrs post infection (reference value: 1.5 +/- 0.53 days); format: functional
[35] = Half life in Sprague-Dawley rat at 3 mg/kg, iv; format: ADME, organism-based; set-up: dose 3 mg/kg, route intravenous; details: in vivo; summary of the method: as §4
[36] = test system: Candida albicans; test: Antimicrobial activity against Candida albicans SC5314 infected in ICR mouse assessed as mean survival days at 10 mg/kg, po qd for 5 days starting 2 hrs post infection (reference value: 5.2 +/- 2.35 days starting 2 hrs post infection); format: functional
[37] = target: Voltage-gated inwardly rectifying potassium channel KCNH2 (Homo sapiens, UniProt Q12809); test: Inhibition of human ERG expressed in CHO cells by whole-cell patch clamp assay; format: cell-based
[38] = Elimination half life in Sprague-Dawley rat liver microsomes at 0.1 uM by LC/MS/MS analysis; format: ADME; details: read-out: beta t1/2; summary of the method: as §5
[39] = Cmax in Sprague-Dawley rat at 10 mg/kg, po; format: ADME, organism-based; set-up: dose 10 mg/kg, route oral; details: in vivo; summary of the method: as §4
[40] = test system: Candida albicans; test: Antimicrobial activity against fluconazole-resistant Candida albicans 103 infected in ICR mouse assessed as mean survival days at 3.2 mg/kg, po qd for 5 days starting 2 hrs post infection (reference value: 1.5 +/- 0.53 days); format: functional
[41] = AUC (0 to infinity) in Sprague-Dawley rat at 3 mg/kg, iv; format: ADME, organism-based; set-up: time infinity, dose 3 mg/kg, route intravenous; details: plasma; summary of the method: as §4

Voltage-gated inwardly rectifying potassium channel KCNH2, sequence (Q12809 whole entry): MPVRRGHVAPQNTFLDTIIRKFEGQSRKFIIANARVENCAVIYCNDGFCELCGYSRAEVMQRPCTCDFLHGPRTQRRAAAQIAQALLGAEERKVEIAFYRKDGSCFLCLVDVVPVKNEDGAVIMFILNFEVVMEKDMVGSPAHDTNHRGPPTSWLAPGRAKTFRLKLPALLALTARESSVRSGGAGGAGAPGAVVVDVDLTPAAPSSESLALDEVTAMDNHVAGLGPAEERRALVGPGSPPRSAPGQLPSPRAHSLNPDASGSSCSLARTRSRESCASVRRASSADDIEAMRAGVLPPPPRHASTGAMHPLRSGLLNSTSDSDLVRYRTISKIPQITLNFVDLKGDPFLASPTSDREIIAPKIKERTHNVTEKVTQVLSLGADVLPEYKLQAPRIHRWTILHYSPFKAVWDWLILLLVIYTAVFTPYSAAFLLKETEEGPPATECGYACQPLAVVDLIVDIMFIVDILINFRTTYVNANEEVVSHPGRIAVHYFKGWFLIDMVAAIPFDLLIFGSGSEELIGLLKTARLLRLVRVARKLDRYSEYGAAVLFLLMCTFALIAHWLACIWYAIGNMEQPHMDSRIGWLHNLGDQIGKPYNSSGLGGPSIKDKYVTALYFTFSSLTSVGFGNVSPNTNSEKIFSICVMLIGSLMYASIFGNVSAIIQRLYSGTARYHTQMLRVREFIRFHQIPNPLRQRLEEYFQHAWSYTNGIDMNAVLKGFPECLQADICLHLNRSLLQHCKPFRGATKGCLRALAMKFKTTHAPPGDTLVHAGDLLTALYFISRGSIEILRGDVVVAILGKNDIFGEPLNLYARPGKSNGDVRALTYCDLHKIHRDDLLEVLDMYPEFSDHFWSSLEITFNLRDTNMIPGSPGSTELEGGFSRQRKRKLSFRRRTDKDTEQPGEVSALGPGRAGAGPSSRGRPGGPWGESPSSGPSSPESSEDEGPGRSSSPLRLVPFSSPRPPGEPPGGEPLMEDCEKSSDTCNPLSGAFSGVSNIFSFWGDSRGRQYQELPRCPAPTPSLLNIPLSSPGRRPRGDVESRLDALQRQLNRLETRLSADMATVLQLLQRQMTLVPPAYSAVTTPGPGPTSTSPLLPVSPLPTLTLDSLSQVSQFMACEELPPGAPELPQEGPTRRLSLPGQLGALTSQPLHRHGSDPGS

SMILES | MIC [1] [µg/mL] | Ratio [2] | MIC [3] [µg/mL] | MIC [4] [µg/mL] | MIC [5] [µg/mL] | MIC [6] [µg/mL] | MIC [7] [µg/mL] | MIC [8] [µg/mL] | MIC [9] [µg/mL] | MIC [10] [µg/mL] | Ratio [11] | MIC [12] [µg/mL] | Ratio [13] | MIC [14] [µg/mL] | solubility [21] [µg/mL] | further results
C[C@@H](N1CCn2nnc(Br)c2C1)[C@](O)(Cn1cncn1)c1ccc(F)cc1F | 0.25 (≈ 0.55 µM) | 16 | 0.0625 (≈ 0.138 µM) | 0.125 (≈ 0.275 µM) | ≤ 0.0312 | > 32 | 8 (≈ 17.6 µM) | 2 (≈ 4.4 µM) | > 32 | > 32 | 16 | 0.25 (≈ 0.55 µM) | 16 | ≤ 0.0625 | – | –
C[C@@H](N1CCn2cc(-c3ccccc3)nc2C1)[C@](O)(Cn1cncn1)c1ccc(F)cc1F | 0.125 (≈ 0.277 µM) | 16 | 0.0625 (≈ 0.139 µM) | 0.0625 (≈ 0.139 µM) | 0.0625 (≈ 0.139 µM) | > 32 | 16 (≈ 35.5 µM) | 0.5 (≈ 1.11 µM) | > 32 | > 32 | 16 | 0.0312 (≈ 0.0694 µM) | 16 | 0.0312 (≈ 0.0694 µM) | – | Ratio [15]: 2; Ratio [16]: 2; Ratio [17]: 2; Ratio [18]: 2; Ratio [19]: 2; Ratio [20]: 2
C[C@@H](N1CCn2nc(-c3ccccc3)nc2C1)[C@](O)(Cn1cncn1)c1ccc(F)cc1F | 0.0625 (≈ 0.138 µM) | 16 | 0.125 (≈ 0.277 µM) | 0.125 (≈ 0.277 µM) | 0.0625 (≈ 0.138 µM) | > 32 | 32 (≈ 70.9 µM) | 0.5 (≈ 1.11 µM) | > 32 | > 32 | 16 | 0.125 (≈ 0.277 µM) | 16 | 0.125 (≈ 0.277 µM) | 316 (≈ 700 µM) | solubility [22]: 97 µg/mL (≈ 215 µM)
C[C@@H](N1CCn2nc(-c3ccc(C#N)nc3)nc2C1)[C@](O)(Cn1cncn1)c1ccc(F)cc1F | ≤ 0.0312 | – | 0.0156 (≈ 0.0327 µM) | 0.0156 (≈ 0.0327 µM) | 0.0156 (≈ 0.0327 µM) | 8 (≈ 16.8 µM) | 1 (≈ 2.09 µM) | 0.0625 (≈ 0.131 µM) | > 16 | > 16 | – | 0.0078 (≈ 0.0163 µM) | – | 0.0078 (≈ 0.0163 µM) | 44 (≈ 92.2 µM) | bioavailability [23]: 105%; Survival [24]: 2 days; Survival [25]: 8 days; microsomal CLint at 0.1 µM [26]: 5 µL/min/mg; clearance [27]: 22.7 mL/min/kg; AUC(0-inf) [28]: 7910 ng·h/mL; half-life [29]: 3.63 h; Survival [30]: 12.3 days; Survival [31]: 14.1 days; Survival [32]: 8.3 days; Tmax [33]: 1.75 h; Survival [34]: 1.7 days; half-life [35]: 1.2 h; Survival [36]: 18.1 days; IC50 [37]: > 40 µM; half-life at 0.1 µM [38]: 7.17 h; Cmax [39]: 1420 ng/mL; Survival [40]: 3.6 days; AUC(0-inf) [41]: 2240 ng·h/mL
